Assay outcomes: PubChem, Broad Institute
rRNA inh HTS = inhibitors of bacterial rRNA selective over humanized ribosomes; E. coli WT GFP vs humanized-ribosome RFP mutants, fluorescence, 24 h; stronger effect = lower value; DMSO median 0, no signal -100; GFP signal change (wild-type ribosome), % (no concentration beside the values); hit rate 1.6% among 350,000; AID 720706;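 active means significant combined selectivity score with lowered wild-type GFP, culture density cut under 30%, mutant RFP and density less affected; inactive means any of these conditions unmet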
Env fusion inh = HIV envelope-mediated fusion inhibition; HeLa-JRFL Env/CEM21 cell fusion, luciferase; inhibition, % at 12.3 µM; hit rate 1.1% among 360,000;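 active means mean replicate inhibition score of at least 50 and every replicate individually at or above 50; inconclusive means only one of the two criteria met; inactive means mean below 50 and not all replicates reaching 50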;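 further: 0% = plate neutral controls and 100% = maraviroc near 300 nM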
FN deposition inh = fibronectin deposition inhibition. AH1F fibroblasts, Alexa488-fibronectin deposition fluorescence, overnight. inhibition, % at 12.6 µM. hit rate 0.086% among 350,000;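 active means mean inhibition across replicates of 30% or more, regardless of how many single replicates reach that level; inconclusive means mean under 30% yet at least half of replicates reach 30%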;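 further: positive control wells lacked labelled fibronectin entirely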
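Measured by – fluorescence 485/525 nm · System – AH1F fibroblast monolayer, labelled fibronectin deposition · Amount – 10000 cells per well · Buffer or medium – serum-reduced DMEM (2% serum) · Doses – single dose, pinned · Also added – fluorescent fibronectin at 24 nM final · Schedule – 1 h cell attachment, overnight exposure to compound and label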
PGC1a acetyl inh = modulators of PGC1a acetylation; U2OS PGC1a acetylation, AlphaScreen anti-acetyl-lysine; with virally co-expressed GCN5 acetyltransferase; inhibition, % at 15.6 µM; AID 651687; hit rate 0.17% among 350,000;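 active means every replicate shows inhibition of at least 40%; inconclusive means mean inhibition at least 40% but some replicate below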;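 further: 0% = neutral control wells and 100% = positive control wells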
DENV2 CPE = protects cells from dengue virus 2 cytopathic effect; CPE inhibition, % at 9.99 µM; hit rate 1.7% among 350,000; DENV2-infected cells, cytopathic effect rescue, plate reader; in the data active means CPE inhibition above about 20%, passing the limit was not always enough; inconclusive means no clear call, values can overlap the other calls; tested in BHK-21 cells;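 further: 0% = median of neutral control wells and 100% = median of positive control wells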
PglD DTNB = blocks C. jejuni PglD acetyltransferase activity; AID 602405; hit rate 0.098% among 360,000; purified PglD enzyme, DTNB colorimetric CoA detection; inhibition, % at 12.5 µM; in the data active means inhibition above about 16%, passing the limit was not always enough; inconclusive means no clear call, values can overlap the other calls
An asterisk follows results filed as active; ? = inconclusive; / = no result shown; ! = a repeat was not active; [ ] = dose if it differs, or a comment. Rows were chosen to be rich in hits. Some 3.5% of all compounds tested hit in one or more screens of this group.

SMILES | rRNA inh HTS | Env fusion inh | FN deposition inh | PGC1a acetyl inh | DENV2 CPE | PglD DTNB
CC(C)(C)N1C(=O)[C@H]2[C@@H](c3ccc(Br)cc3)N3C(=O)N(c4ccccc4)C(=O)[C@@]3(C)[C@H]2C1=O | -13 | 104* | -1 | 2 | 8 | -4
Cc1ccc(NC(=S)Nc2ccc3cn[nH]c3c2)c(C)c1 | -26* | -2 | -6 | 3 | 3 | /
CCOc1ccc2oc(C(=O)N(C)CC(=O)Nc3ccc(OCC)c(OCC)c3)c(C)c2c1 | -28* | -1 | 2 | -8 | ? | -2
O=C(OCn1ncc(Br)c(Br)c1=O)c1ccccc1Cl | -20* | / | / | -3 | / | 1
Cc1ccc(OCC(=O)Nc2c3c(nn2C(C)(C)C)CS(=O)(=O)C3)cc1 | 7 | 58* | 0 | / | -6 | 5
C[C@@H]1CCCCO[C@@H](CN(C)Cc2ccc(C(=O)O)cc2)[C@H](C)CN([C@@H](C)CO)C(=O)c2cc(NS(=O)(=O)c3ccc(Cl)cc3)ccc2O1 | 2 | -7[16.7 µM] | 1 | 1 | 5 | -2
CC(C)NC(=O)Nc1ccc2c(c1)C(=O)N([C@@H](C)CO)C[C@H](C)[C@H](CN(C)C(=O)NC1CCCCC1)OCCCC[C@H](C)O2 | -1 | -10[16.7 µM] | / | 9 | -2 | 1
Cc1c(C(=O)NCc2cccc(C(F)(F)F)c2)sc(=O)n1Cc1ccc(F)cc1 | -3 | -79 | 5 | / | -13 | 4
Cc1noc(C)c1S(=O)(=O)N(C)C[C@@H]1Oc2c(NC(=O)C3CCCCC3)cccc2C(=O)N([C@H](C)CO)C[C@@H]1C | -4 | / | / | -5 | 11 | 7
C[C@H](CO)N1C[C@H](C)[C@@H](CN(C)CC2CCCCC2)OCCCC[C@H](C)Oc2ccc(NC(=O)Cc3ccccc3)cc2C1=O | 0 | -3[16.7 µM] | / | -21 | -3 | -1
c1coc(-c2nc3ccccc3nc2-c2ccco2)c1 | -28* | / | / | 3 | 1 | -2
C=CCNC(=S)NC(=O)c1csc([N+](=O)[O-])c1 | -7 | -2 | -1 | / | 16 | /
O=C(c1ccccc1)N1CC[C@@H]2[C@H]1c1cc(C#CC3CCCCC3)ccc1N[C@@H]2CO | -5 | / | 2 | -5 | 52* | /
COc1ccc([C@@H]2[C@@H]3C(=O)N(C(C)(C)C)C(=O)[C@@H]3[C@]3(C)C(=O)N(c4ccc(C(F)(F)F)cc4)C(=O)N23)cc1 | 3 | 66* | -9 | -13 | ? | 0
CCN(CC)c1ccc(/C=N/N2C(C)CCCC2C)c(O)c1 (stereo not given) | 6 | 73* | 4 | / | -1 | -3
OC[C@@H]1[C@H](c2ccccc2)C2(CN(Cc3nccs3)C2)N1Cc1cccnc1 | 5 | / | / | -6 | -6 | /
COCCN(C[C@@H]1N[C@@H](CO)[C@H]1c1ccc(-c2cccc(F)c2)cc1)C(C)=O | -2 | / | -1 | 0 | 3 | 1
C[C@@H]1CCCCO[C@@H](CN(C)C(=O)Nc2ccc(F)cc2)[C@@H](C)CN([C@H](C)CO)C(=O)c2cc(NC(=O)Nc3cccc4ccccc34)ccc2O1 | 4 | -14[16.7 µM] | -4 | -4 | 1 | 4
Cc1onc(-c2ccccc2)c1C(=O)OCc1nnc(-c2ccc([N+](=O)[O-])cc2)o1 | -19 | 60* | 7 | 3 | 11 | 0
O=C(O)/C=C/C(=O)Nc1nc(-c2ccc3ccccc3c2)cs1 | -34* | 4 | -10 | / | 1 | /
COc1ccc(C(Nc2cccc([N+](=O)[O-])c2)P(=O)(OC(C)C)OC(C)C)cc1 (stereo not given) | -2 | 57* | 3 | -4 | 7 | /
C[C@H]1CN([C@@H](C)CO)C(=O)c2cc(Br)cnc2O[C@@H]1CN(C)C(=O)Nc1ccc(C(F)(F)F)cc1 | -12*! | -3 | 12 | -5 | 18 | 2
Cc1noc(C)c1S(=O)(=O)Nc1ccc2c(c1)C(=O)N([C@H](C)CO)C[C@H](C)[C@H](CN(C)S(=O)(=O)c1cn(C)cn1)OCCCC[C@H](C)O2 | 0 | -3[16.7 µM] | -8 | -5 | -12 | -3
COC(=O)c1ccccc1NC(=O)c1ccc2c(c1)CC(C)O2 (stereo not given) | -29* | -12 | -1 | / | 9 | 0
C[C@H](CO)N1C[C@H](C)[C@H](CN(C)Cc2ccc(C(F)(F)F)cc2)Oc2ccc(NS(=O)(=O)c3cccs3)cc2C1=O | -32 | -5[16.7 µM] | / | 0 | -5 | -1
SMILES | rRNA inh HTS | Env fusion inh | FN deposition inh | PGC1a acetyl inh | DENV2 CPE | PglD DTNB
C[C@@H]1CN([C@@H](C)CO)C(=O)Cc2cc(NC(=O)Nc3ccc4c(c3)OCO4)ccc2O[C@H]1CN(C)Cc1ccc(Cl)c(Cl)c1 | -1 | 57*[16.7 µM] | / | 2 | 1 | -2
Cc1ccc(-n2c(SCC(=O)NC3CCS(=O)(=O)C3)nc3ccccc3c2=O)c(C)c1 (stereo not given) | -1 | -14 | -16 | 4 | 38* | -6
COc1ccc(S(=O)(=O)N[C@H]2CC[C@H](CC(=O)NCc3ccccc3F)O[C@@H]2CO)cc1 | 2 | -38[16.7 µM] | / | 9 | 3 | 0
N#Cc1ccc(-c2ccc(C3[C@H]4CNC[C@@H]3N4C(=O)NC3CCCC3)cc2)cc1 (stereo not given in full) | 0 | / | -1 | / | -6 | /
Cc1nnc(NC(=O)C2CCCCC2)s1 | / | 65* | / | / | / | 5
Oc1cccc2c(NC(=S)Nc3ccc(SC(F)F)cc3)cccc12 | -41* | -17 | / | / | 0 | /
O=C(NC1CCCC1)N1CC2(C1)[C@@H](c1ccccc1)[C@@H](CO)N2CC1CCOCC1 | 3 | / | / | 2 | 1 | /
CCC(=O)N1C[C@@H](C)[C@@H](OC)CN(C)C(=O)c2ccc(NC(=O)COC)cc2OC[C@H]1C | 1 | 15[16.7 µM] | -14 | 9 | -6 | -3
COCCCNC(=S)N1CCN(c2ccc([N+](=O)[O-])cc2)CC1 | / | 17 | -1 | / | / | -11
O=C1CCC/C(=N\NC(=O)c2ccc(CSc3cccc4cccnc34)cc2)C1 | -21* | -9 | 8 | 1 | -3 | /
OC[C@@H]1[C@@H](c2ccccc2)C2(CN(Cc3nccs3)C2)N1Cc1cccnc1 | 1 | / | / | 1 | 84* | /
COCC#Cc1ccc2c(c1)O[C@H](CN(C)S(=O)(=O)c1ccc(C)cc1)[C@H](C)CN([C@@H](C)CO)S2(=O)=O | 0 | 16[16.7 µM] | 10 | 0 | -7 | 1
O=c1oc2ccccc2c(N2CCCC2)c1CN1CCCC1 | -18* | / | / | -11 | 6 | -8
COc1ccc(S(=O)(=O)N(C)C[C@@H]2Oc3ccc(NC(=O)CCCCCC(=O)Nc4ccccc4N)cc3C(=O)N([C@@H](C)CO)C[C@@H]2C)cc1 | -3 | / | -3 | 2 | 36* | /
O=C(C1CCCC1)N1CCC(CC2CC(c3cccc(Br)c3)=NO2)(C(=O)NCC2CCCCC2)CC1 (stereo not given) | -10 | -1 | 8 | -15 | 53* | -3
CC(=O)c1cnc(SCc2ccc(Cl)cc2)nc1C | -28* | -7 | / | 0 | -1 | /
